# Test results as given in PMC11533547 (Poultry Science, 2024).
# pKd: −log10 of the molar value. No end group written: not given here.
# Assays:
# [1] = molecular target: T1, chicken PD-1 protein (Gallus gallus, UniProt A0A1L1RYS1); experiment: MST affinity of peptides for chicken PD-1 protein; type: binding
# T1 sequence (A0A1L1RYS1 1-304): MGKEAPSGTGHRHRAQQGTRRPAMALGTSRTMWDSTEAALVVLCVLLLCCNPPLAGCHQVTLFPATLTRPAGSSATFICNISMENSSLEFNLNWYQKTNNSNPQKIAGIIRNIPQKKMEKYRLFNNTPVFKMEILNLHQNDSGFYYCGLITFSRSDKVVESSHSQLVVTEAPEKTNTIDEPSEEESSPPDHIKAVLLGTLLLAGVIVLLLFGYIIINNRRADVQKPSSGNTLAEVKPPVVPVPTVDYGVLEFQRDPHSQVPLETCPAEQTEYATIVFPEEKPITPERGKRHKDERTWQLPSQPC
# In short: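 Chicken PD-1 protein labelled with a BLUE-NHS amine-reactive dye, then mixed in equal volumes with each peptide from a 2-fold dilution series in PBS (pH 7.4), 1800 to 0.054 nM. Incubated about 5 min, loaded into standard capillaries and read at once by microscale thermophoresis. Chicken PD-L1 protein (100 nM) as positive control. KD reported as the mean of 3 independent experiments.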
# [2] = test system: DT40 cells; experiment: MTT cell viability assay; type: cell-based, chicken; conditions: 10 to 500 nM peptide, 24 h, OD450
sequence,measurement,setting,value
DAGLYHCLIEYGGADYKTINLK [gDK2-3],pKd,[1],8.01
same,cell viability (cytotoxicity),[2],no significant effect on cell viability
